Laboratory results taken from ChEMBL document CHEMBL4359886, “Imidazo[2,1-a]isoindole scaffold as an uncharted structure active on Leishmania donovani” (Eur J Med Chem, 2019).
The source made the active and inactive calls. The calls are words filed in the database; no cut-off is given here.

How the values were obtained:
Leishmania donovani [1] = experiment: Antileishmanial activity against Leishmania donovani promastigotes incubated for 72 hrs by MTT assay; format: functional, organism-based
Method in brief: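 Promastigote proliferation was followed for 72 h in the presence of compound, then read by MTT reduction. EC50 is the concentration giving 50% inhibition of proliferation, from three independent experiments.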

Leishmania donovani [2] = experiment: Induction of plasma membrane permeabilization in Leishmania donovani promastigotes assessed as formation of blebbings in plasma membrane at EC70 incubated for 12 hrs by transmission electron microscopic method; format: functional, organism-based
Leishmania donovani [3] = experiment: Antileishmanial activity against Leishmania donovani promastigotes incubated for 4 hrs by MTT assay; format: functional, organism-based
Method in brief: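 L. donovani promastigotes at 20×10^6 cells/mL in RPMI 1640 without serum or phenol red were exposed to compound for 4 h at 26 °C. MTT was then added (0.5 mg/mL final) for 2 h, and formazan was solubilized with 0.5% SDS final. A595 was read. IC50 is the concentration inhibiting MTT reduction by 50%. Run in triplicate, repeated at least twice.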

[4] = Cytotoxicity against human MRC5 cells assessed as reduction in cell viability incubated for 72 hrs by MTT assay; format: cell-based
Method in brief: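 MRC5-SV2 (SV40-transformed human lung fibroblasts) were grown in DMEM with 10% hiFBS at 37 °C, 5% CO₂. Cells were exposed to increasing compound concentrations for 72 h at 37 °C, followed by MTT reduction. CC50 is the concentration reducing proliferation by 50% versus untreated cells. Three independent experiments in triplicate.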

Leishmania donovani [5] = experiment: Antileishmanial activity against Leishmania donovani promastigotes harboring 3-Luc gene assessed as decrease in intracellular ATP level using DMNEP-D-luciferin as substrate at 5 to 50 uM measured for 10 mins by luminescence based assay; format: functional, organism-based
Method in brief: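 3-Luc promastigotes at 20×10^6 cells/mL in serum-free, phenol-red-free RPMI 1640 containing 50 µM DMNPE-D-luciferin. Once luminescence was stable, compound (5–50 µM) was added and luminescence of the live parasites followed in real time. Expressed as percent of untreated parasites. Parasites given 1.5 µM 1,4-naphthoquinone served as control.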

[6] = Selectivity index, ratio of CC50 for macrophage-differentiated human THP1 cells to EC50 for Leishmania donovani MHOM/ET/67/HU3 amastigotes harboring luciferase reporter gene infected in macrophage-differentiated human THP1 cells; format: toxicity; conditions: macrophage-differentiated THP-1 cells, read-out: Ratio CC50/EC50
Method in brief: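 CC50 came from PMA-differentiated THP-1 cells exposed to compound for 72 h at 37 °C and read by MTT reduction (three independent experiments, triplicate). This was divided by the EC50 against intracellular amastigotes, measured by luciferase luminescence after 72 h of treatment.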

[7] = Cytotoxicity against macrophage-differentiated human THP1 cells assessed as reduction in cell viability incubated for 72 hrs by MTT assay; format: cell-based; conditions: macrophage-differentiated THP-1 cells
Method in brief: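 THP-1 cells (3×10^4 per well) were differentiated with PMA (20 ng/mL, 48 h), then kept 24 h in fresh RPMI-1640 with 10% hiFBS. They were exposed to increasing compound concentrations for 72 h at 37 °C, then read by MTT reduction. CC50 is the 50% reduction versus untreated controls. Three independent experiments in triplicate.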

Leishmania donovani [8] = experiment: Antileishmanial activity against Leishmania donovani MHOM/ET/67/HU3 amastigotes harboring luciferase reporter gene infected in macrophage-differentiated human THP1 cells incubated for 72 hrs by luminescence based assay; format: functional, organism-based; conditions: MHOM/ET/67/HU3, THP-1, 72 h
Method in brief: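 THP-1 cells were differentiated with PMA (20 ng/mL, 48 h), then kept 24 h in fresh medium. They were infected 24 h at 35 °C with stationary luciferase-expressing promastigotes at a macrophage:parasite ratio of 1:10, and free parasites were washed off. Compounds were added at 0.62–40 μM for 72 h at 37 °C. Cells were lysed with 0.1% Triton X-100 and luminescence read. EC50 from three independent experiments in triplicate.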

Leishmania donovani [9] = experiment: Antileishmanial activity against Leishmania donovani promastigotes harboring 3-Luc gene assessed as decrease in intracellular ATP level at 5 to 50 uM using DMNEP-D-luciferin as substrate pretreated for 4 hrs followed by substrate addition measured for 10 mins by luminescence based assay; format: functional, organism-based
Method in brief: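 3-Luc promastigotes, which express cytoplasmic luciferase, at 20×10^6 cells/mL in serum-free, phenol-red-free RPMI 1640, incubated with 5, 10, 20, 30, 40 or 50 µM compound for 4 h at 26 °C. DMNPE-D-luciferin then added to 50 µM final, and luminescence recorded for 10 min. Values given as percent of untreated parasites. 1.5 µM 1,4-naphthoquinone used as respiratory-chain-inhibited control.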

Leishmania donovani [10] = experiment: Induction of mitochondrial membrane depolarization in Leishmania donovani promastigotes assessed as swelling of mitochondrial cristae at EC70 incubated for 12 hrs by transmission electron microscopic method; format: functional, organism-based
Leishmania donovani [11] = experiment: Induction of plasma membrane permeabilization in Leishmania donovani promastigotes by sytox green-based fluorescence assay; format: functional, organism-based
Method in brief: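 Promastigotes at 20×10^6/mL in serum-free, phenol-red-free RPMI 1640 containing 1 µM SYTOX green received compound (10–50 µM tested). Fluorescence increase (ex 485/em 520 nm) was followed in real time. Triton X-100 (0.1% final) was then added to give full permeabilization, taken as 100%.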

Leishmania donovani [12] = experiment: Induction of mitochondrial membrane depolarization in Leishmania donovani promastigotes at 30 uM incubated for 4 hrs by Rhodamine 123 dye-based flow cytometric assay; format: functional, organism-based
Method in brief: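 Promastigotes at 20×10^6 cells/mL in serum-free, phenol-red-free RPMI 1640 were incubated with compound for 4 h. Rh123 (0.5 µg/mL) was added for 10 min, unbound probe was washed off, and intracellular accumulation was read by flow cytometry (ex 488/em 520 nm). Parasites given 10 mM KCN served as the dysfunctional-mitochondrion control.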

## CSc1ccc(CC2(O)c3cc(Cl)c(Cl)cc3C3=NCCN32)cc1 (stereo not given)
Leishmania donovani [1]
  EC50: 2.1 µM
Leishmania donovani [2]
  Activity: Active
Leishmania donovani [3]
  IC50: 7.3 µM
[4]
  CC50 at 72 h: 8.48 µM
Leishmania donovani [5]
  Activity: Active
[6]
  selectivity ratio: 31.1
[7]
  CC50 at 72 h: 31.1 µM
Leishmania donovani [8]
  EC50: 1000 nM
Leishmania donovani [9]
  Activity: Active
Leishmania donovani [10]
  Activity: Active
Leishmania donovani [11]
  Activity: Dose-dependent effect
Leishmania donovani [12]
  Activity: Active

## CSc1ccc(CC2(O)c3c(Cl)ccc(Cl)c3C3=NCCN32)cc1 (stereo not given)
[4]
  CC50 at 72 h: 77.4 µM
[6]
  selectivity ratio: 12.7
[7]
  CC50 at 72 h: 84.4 µM
Leishmania donovani [8]
  EC50: 6650 nM

## OC1(Cc2ccccc2)c2ccccc2C2=NCCN21 (stereo not given)
[4]
  CC50 at 72 h: 182 µM
[7]
  CC50 at 72 h: > 200 µM
Leishmania donovani [8]
  EC50: 27800 nM

## C[C@@H]1[C@H](O)[C@@H](C)/C=C/C=C/C=C/C=C/C=C/C=C/C=C/[C@H](O[C@@H]2O[C@H](C)[C@@H](O)[C@H](N)[C@@H]2O)C[C@@H]2O[C@](O)(C[C@@H](O)C[C@@H](O)[C@H](O)CC[C@@H](O)C[C@@H](O)CC(=O)O[C@H]1C)C[C@H](O)[C@H]2C(=O)O [AMPHOTERICIN B]
[4]
  CC50 at 72 h: 12 µM
[7]
  CC50 at 72 h: 16 µM

## OC1(Cc2ccccc2Cl)c2c(Cl)ccc(Cl)c2C2=NCCN21 (stereo not given)
[4]
  CC50 at 72 h: 41 µM
[6]
  selectivity ratio: 19.7
[7]
  CC50 at 72 h: 82 µM
Leishmania donovani [8]
  EC50: 4160 nM

## OC1(Cc2ccc(Cl)cc2)c2ccccc2C2=NCCN21 (stereo not given)
Leishmania donovani [1]
  EC50: 11.8 µM
[4]
  CC50 at 72 h: 80 µM
[6]
  selectivity ratio: 69.1
[7]
  CC50 at 72 h: 145 µM
Leishmania donovani [8]
  EC50: 2100 nM

## OC1(Cc2ccc(Cl)cc2)c2cc(Cl)c(Cl)cc2C2=NCCN21 (stereo not given)
Leishmania donovani [1]
  EC50: 6.9 µM
[4]
  CC50 at 72 h: 8.91 µM
[6]
  selectivity ratio: 10.8
[7]
  CC50 at 72 h: 31.9 µM
Leishmania donovani [8]
  EC50: 2950 nM

## OC1(Cc2ccc(Cl)cc2)c2c(Cl)ccc(Cl)c2C2=NCCN21 (stereo not given)
Leishmania donovani [1]
  EC50: 13.3 µM
Leishmania donovani [3]
  IC50: 14.4 µM
[4]
  CC50 at 72 h: 33.8 µM
Leishmania donovani [5]
  Activity: Active
[6]
  selectivity ratio: 26.2
[7]
  CC50 at 72 h: 68.7 µM
Leishmania donovani [8]
  EC50: 2620 nM
Leishmania donovani [9]
  Activity: Active
Leishmania donovani [11]
  Activity: Dose-dependent effect
Leishmania donovani [12]
  Activity: Active
